Experiment [1] relates to L6. In words: Increase in 2-[3H]-deoxyglucose uptake in rat L6 cells at 10 uM after 16 hrs by scintillation counting analysis (reference value: 0%). In kind it is functional.
Experiment [2] has as its system L6. In words: Increase in 2-[3H]-deoxyglucose uptake in rat L6 cells after 16 hrs by scintillation counting analysis. In kind it is functional, cell-based. The method, boiled down: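 Dose–response in L6 myotubes: vehicle (DMSO) or compound at 5, 10, 25 µM for 16 h before glucose uptake measurement; rosiglitazone 10 µM as positive control. Expressed as fold stimulation over control; mean ± SE of three independent experiments, each in triplicate.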

In ChEMBL document CHEMBL3286380, “Design and synthesis of lupeol analogues and their glucose uptake stimulatory effect in L6 skeletal muscle cells” (Bioorg Med Chem Lett, 2014) one finds Activity and EC50 data, which are given here for 14 compounds.

pEC50: −log10 of the molar value.

With `CC1(C)[C@@H](O)CC[C@]2(C)[C@H]3CC[C@@H]4[C@H]5[C@H]([C@@H](C=O)C(O)c6ccccc6)CC[C@]5(C)CC[C@@]4(C)[C@]3(C)CC[C@@H]12` (stereo not given in full), in the experiment on L6 [1], the Activity is listed as 6.4%. `C=C(C=O)[C@@H]1CC[C@]2(C)CC[C@]3(C)[C@H](CC[C@@H]4[C@@]5(C)CC[C@H](OC(=O)C(Br)C(C)C)C(C)(C)[C@@H]5CC[C@]43C)[C@@H]12` (stereo not given in full) registered an Activity with L6 [1] of 3.1%.

Take `C=CC1=COC[C@@H]1[C@@H]1CC[C@]2(C)CC[C@]3(C)[C@H](CC[C@@H]4[C@@]5(C)CC[C@H](OC(C)=O)C(C)(C)[C@@H]5CC[C@]43C)[C@@H]12`: the Activity in the experiment on L6 [1] is given as 2.1%. Still for that read-out and setting: the figure for `CC(=O)O[C@H]1CC[C@]2(C)[C@H]3CC[C@@H]4[C@H]5[C@H]([C@@H]6C=COC6)CC[C@]5(C)CC[C@@]4(C)[C@]3(C)CC[C@H]2C1(C)C` is 3.6%. On the same count and under the same terms, in the case of `CC1(C)[C@@H](OC(=O)CCc2ccc(Cl)cc2)CC[C@]2(C)[C@H]3CC[C@@H]4[C@H]5[C@H]([C@H]6C=NN(C(=O)CCc7ccc(Cl)cc7)C6)CC[C@]5(C)CC[C@@]4(C)[C@]3(C)CC[C@@H]12` it was 2.8%. As usually defined, the pEC50 is the EC50 on a negative log10 scale, so that one unit is a factor of ten. High values mean a small EC50, low ones a large EC50. Compound `CN(CCOc1ccc(CC2SC(=O)NC2=O)cc1)c1ccccn1` (stereo not given) [ROSIGLITAZONE] returned an Activity with L6 [1] of 112.4%. For the same compound, the pEC50 with L6 [2] was 5.32. In the experiment on L6 [1], `CC1(C)[C@@H](O)CC[C@]2(C)[C@H]3CC[C@@H]4[C@H]5[C@H]([C@H]6C=NNC6)CC[C@]5(C)CC[C@@]4(C)[C@]3(C)CC[C@@H]12` came in with an Activity of 16.1%. Same read-out and setting: the figure for `C=C(CO)[C@@H]1CC[C@]2(C)CC[C@]3(C)[C@H](CC[C@@H]4[C@@]5(C)CC[C@H](OC(C)=O)C(C)(C)[C@@H]5CC[C@]43C)[C@@H]12` is 22.2%; for `CC1(C)[C@@H](O)CC[C@]2(C)[C@H]3CC[C@@H]4[C@H]5[C@H]([C@H]6C=NOC6c6ccccc6)CC[C@]5(C)CC[C@@]4(C)[C@]3(C)CC[C@@H]12` (stereo not given in full) it is 13.2%. Same read-out and setting: in the case of `C=C(C=O)[C@@H]1CC[C@]2(C)CC[C@]3(C)[C@H](CC[C@@H]4[C@@]5(C)CC[C@H](OC(=O)CCc6ccc(Cl)cc6)C(C)(C)[C@@H]5CC[C@]43C)[C@@H]12` it was 0.5%; in that of `C=C(C)[C@@H]1CC[C@]2(C)CC[C@]3(C)[C@H](CC[C@@H]4[C@@]5(C)CC[C@H](O)C(C)(C)[C@@H]5CC[C@]43C)[C@@H]12` [LUPEOL], 26.8%. The same measure, in the same setting: in the case of `C=CCOCC(=C)[C@@H]1CC[C@]2(C)CC[C@]3(C)[C@H](CC[C@@H]4[C@@]5(C)CC[C@H](OC(C)=O)C(C)(C)[C@@H]5CC[C@]43C)[C@@H]12` it was 8.5%; in that of `CC(C)C(Br)C(=O)O[C@H]1CC[C@]2(C)[C@H]3CC[C@@H]4[C@H]5[C@H]([C@H]6C=NN(C(=O)C(Br)C(C)C)C6)CC[C@]5(C)CC[C@@]4(C)[C@]3(C)CC[C@H]2C1(C)C` (stereo not given in full), 8.4%; in that of `C#CCOCC(=C)[C@@H]1CC[C@]2(C)CC[C@]3(C)[C@H](CC[C@@H]4[C@@]5(C)CC[C@H](OC(C)=O)C(C)(C)[C@@H]5CC[C@]43C)[C@@H]12`, 19.2%.
